Each block holds one molecule with its values, some of them ahead of it.
Experiments:
[1] = Studies 1 and 2, steady‐state plasma PK of filgotinib and its major metabolite; format: in vivo, human; conditions: for Tmax of major metabolite, steady state: median (range)
In short: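 RA patients on stable methotrexate took oral test compound or placebo capsules for 4 weeks: 200 mg once daily or 100 mg twice daily (study 1), or 30, 75, 150 or 300 mg once daily (study 2). In a subset (12 and 15 patients), plasma parent and major metabolite were sampled predose and 1, 2, 3, 5 and 8 h after the morning dose, at week 2 or 4. Descriptive statistics were calculated by dose.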

JAK‐1 = conditions: cited from earlier work
[2] = cited from earlier work
[3] = tested on: patients with RA who had had an insufficient response to MTX; conditions: cited from earlier work
[4] = after filgotinib 30 mg once daily, study 2, arithmetic mean (coefficient of variation)
[5] = after filgotinib 75 mg once daily, study 2, arithmetic mean
[6] = after filgotinib 100 mg twice daily, study 1, arithmetic mean (coefficient of variation)
[7] = after filgotinib 150 mg once daily, study 2, arithmetic mean (coefficient of variation)
[8] = after filgotinib 200 mg once daily, study 1, arithmetic mean (coefficient of variation)
[9] = after filgotinib 300 mg once daily, study 2, arithmetic mean (coefficient of variation)

- dose proportionality of PK ([1]; 30–300 mg range): essentially dose proportional
- AUCtau of major metabolite, steady state [1, 4]: 11.2 (52.2) μg.hour/ml
- Cmax of major metabolite, steady state [1, 4]: 0.582 (48.5) μg/ml
- Tmax of major metabolite, steady state ([1]; after filgotinib 30 mg once daily, study 2): 5 (1–8) hours
- AUCtau of major metabolite, steady state [1, 5]: 26.0 µg·h/mL
- Cmax of major metabolite, steady state [1, 5]: 1.46 µg/mL
- Tmax of major metabolite, steady state ([1]; after filgotinib 75 mg once daily, study 2): 5.5 (3–8) hours
- AUCtau of major metabolite, steady state [1, 6]: 33.1 (26.3) μg.hour/ml
- Cmax of major metabolite, steady state [1, 6]: 3.18 (25.0) μg/ml
- Tmax of major metabolite, steady state ([1]; after filgotinib 100 mg twice daily, study 1): 2 (0–5) hours
- AUCtau of major metabolite, steady state [1, 7]: 75.9 (31.0) μg.hour/ml
- Cmax of major metabolite, steady state [1, 7]: 3.79 (26.5) μg/ml
- Tmax of major metabolite, steady state ([1]; after filgotinib 150 mg once daily, study 2): 3 (2–5) hours
- AUCtau of major metabolite, steady state [1, 8]: 71.8 (31.3) μg.hour/ml
- Cmax of major metabolite, steady state [1, 8]: 3.77 (23.6) μg/ml
- Tmax of major metabolite, steady state ([1]; after filgotinib 200 mg once daily, study 1): 3 (1–5) hours
- AUCtau of major metabolite, steady state [1, 9]: 93.9 (20.4) μg.hour/ml
- Cmax of major metabolite, steady state [1, 9]: 4.62 (9.98) μg/ml
- Tmax of major metabolite, steady state ([1]; after filgotinib 300 mg once daily, study 2): 3 (3–8) hours
- time of dosing to attain steady state ([1]; in vivo): ≤ 4 days
- exposure to major metabolite, higher than exposure to parent filgotinib ([1]; steady state, 75–300 mg dose range): 13 fold
Compound: Nc1nc2cccc(-c3ccc(CN4CCS(=O)(=O)CC4)cc3)n2n1 [major metabolite]
- JAK‐1 inhibition potency of metabolite, lower than filgotinib (JAK‐1): ~10 fold
- half‐life [2]: ~24 h
- overall exposure of metabolite, higher than that of filgotinib ([2]; in humans): ~15 fold

Compound: CC[C@@H]1CN(C(=O)NCC(F)(F)F)C[C@@H]1c1cnc2cnc3[nH]ccc3n12 [ABT‐494]
- effect on natural killer (NK) cells [3]: decreased
- effect on hemoglobin ([3]; middle and higher doses, within 4 weeks): decline in hemoglobin

— paper PMC5656813 (Arthritis & Rheumatology (Hoboken, N.j.), 2017)
